A selection: hits, their analogues and other compounds. The true share with any hit is near 2.4%.
NPY Y1 blocker: blocks the human neuropeptide Y Y1 receptor; inhibition, % at 3.6 µM; AID 1040; 200,000 compounds, 1% hits; HEK293-CNG Y1 cells, membrane potential fluorescence; NPY at EC95, then isoproterenol; P25929;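 active means inhibition above the campaign mean inhibition of all tested compounds plus 3 SD, cut at about 20% in these data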;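 further: 0% = DMSO wells given NPY plus isoproterenol and 100% = isoproterenol alone without NPY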
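Material: HEK293 Y1/CNG channel cell line; also added: NPY (25 nM), isoproterenol (1 µM), Ro 20-1724 (25 µM); doses: one concentration, 3.6 µM, in 0.4% DMSO; schedule: compound incubation 1 h at room temperature, readout 45 min post-stimulation; technique: membrane potential fluorescence; measure: fluorescence ratio normalized to % inhibition between controls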
NPY-Y1 PAM-ag: potentiators or agonists of human neuropeptide Y receptor Y1; NPY-Y1 expressing cells, potentiator/agonist activation; P25929; activation, % at 3.6 µM; 220,000 compounds, 0.37% hits; AID 1304; in the data active means activation above about 33%, passing the limit was not always enough;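 further: cells stimulated with NPY at EC10 then isoproterenol at EC100; 0% = low agonist plus stimulus and 100% = saturating agonist plus stimulus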
S1P4 ag: agonists of human S1P4 receptor; 220,000 compounds, 0.35% hits; O95977; S1P4-expressing cell line, agonist reporter assay; activation, % at 4.98 µM; in the data active means activation above about 11%;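 further: 0% = DMSO vehicle and 100% = reference agonist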
Target sequence (O95977 whole entry, looked up): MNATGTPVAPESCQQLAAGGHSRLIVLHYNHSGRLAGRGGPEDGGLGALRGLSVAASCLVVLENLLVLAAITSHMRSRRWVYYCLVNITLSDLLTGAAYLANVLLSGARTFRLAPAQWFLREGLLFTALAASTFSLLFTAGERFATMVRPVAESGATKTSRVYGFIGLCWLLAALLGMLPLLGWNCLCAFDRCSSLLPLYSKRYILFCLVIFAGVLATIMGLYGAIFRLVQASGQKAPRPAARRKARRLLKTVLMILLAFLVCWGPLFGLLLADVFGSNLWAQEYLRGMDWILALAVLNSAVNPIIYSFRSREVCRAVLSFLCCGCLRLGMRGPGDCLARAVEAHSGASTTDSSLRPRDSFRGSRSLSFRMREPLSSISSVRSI
NPY-Y2 PAM-ag: potentiates or activates human NPY-Y2 receptor. activation, % at 3.6 µM. cells expressing NPY-Y2, potentiator/agonist read-out. 220,000 compounds, 0.45% hits; in the data active means activation above about 27%;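 further: cells stimulated with NPY near EC25 plus isoproterenol at EC100; 0% = vehicle plus submaximal agonist and 100% = vehicle plus saturating agonist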
S1P4 antag: blocks the human S1P4 receptor; inhibition, % at 4.98 µM; 220,000 compounds, 0.26% hits; S1P4-expressing cells, antagonist mode, reporter read-out; O95977; in the data active means inhibition above about 29%;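 further: 0% = wells stimulated with agonist and 100% = vehicle wells without agonist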
NPY Y2 blocker: blocks the human neuropeptide Y Y2 receptor; inhibition, % at 2.7 µM; P49146; NPY-Y2 expressing cells, antagonist mode; 140,000 compounds, 0.99% hits;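 further: 0% = vehicle with agonist challenge and 100% = reference antagonist with challenge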
NPY1 antag conf: confirmation of human neuropeptide Y receptor Y1 antagonists. shares compounds with NPY Y1 blocker. HEK293-CNG NPY-Y1, membrane potential fluorescence, cAMP; NPY challenge against isoproterenol-raised cAMP. inhibition, % at 3.6 µM. 1,200 compounds, 21% hits. AID 1254; in the data active means inhibition above about 20%;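 further: 0% = vehicle with agonist plus stimulus and 100% = stimulus alone without agonist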
NPY2 antag ctr: counter-screen for NPY-Y1 antagonists: human NPY-Y2 antagonism | shares compounds with NPY Y1 blocker | HEK293 NPY-Y2 CNG membrane potential fluorescence; cells given NPY, then isoproterenol | inhibition, % at 3.6 µM | 1,200 compounds, 28% hits | AID 1255;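 further: 0% = DMSO with agonist challenge and 100% = reference antagonist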
The depositor's hits bear a star; x = not tested or not shown. Unless noted, no stated cut-off is given here; in the data, active means inhibition above about 17%; inactive means the rest.

SMILES	NPY Y1 blocker	NPY-Y1 PAM-ag	S1P4 ag	NPY-Y2 PAM-ag	S1P4 antag	NPY Y2 blocker	NPY1 antag conf	NPY2 antag ctr
COc1ccc(-n2cc(-c3ccccc3)c3c(NCCCN4CCOCC4)ncnc32)cc1	26*	-18	1	-27	9	x	13	7
CCC1=[N+](CC(=O)c2ccc(Br)cc2)CCn2c(C)ccc21	x	9	1	1	-1	x	x	x
N#Cc1c(N)nc2c(c1-c1ccc(F)cc1)c(=O)nc1sccn12	47*	2	1	2	-5	x	-1	4
N/C(=N\OS(=O)(=O)c1ccc2ccccc2c1)c1ccccn1	14	-42	1	-27	-6	x	x	x
COc1ccc(NC(=O)c2sccc2SCc2cccc(C(F)(F)F)c2)cc1	32*	-26	0	-27	-17	6	7	8
CCCC(O)(CCN1CCCCC1)c1ccc(OCC)cc1 (configuration not stated)	-4	-10	1	-8	1	3	x	x
COc1ccc(C)cc1N(C(=O)c1ccc(F)cc1)c1nc2ccccc2s1	22*	-19	0	-5	-3	11	15	10
COc1cc(C2=NOC(C(=O)NCc3cccs3)C2)cc(OC)c1OC (configuration not stated)	5	-13	-5	-2	-9	3	x	x
O=C(O)CN1C(=O)SC(Nc2ccc(C(=O)O)cc2)C1=O (configuration not stated)	4	11	1	13	1	4	x	x
Cc1ccc(S(=O)(=O)N2CCNC(=O)CC2)cc1	-3	-11	0	-6	-4	x	x	x
C=CCc1ccccc1OCCSc1nc2ccc([N+](=O)[O-])cc2s1	21*	2	0	-2	-6	11	16	16
Cc1ccc(-c2nnc(-c3cccc(Br)c3)o2)cc1	3	-20	0	-4	-5	13	x	x
COc1ccc(C(=O)C2CCCN(Cc3cccn3-c3ccc(Cl)cn3)C2)c(OC)c1 (configuration not stated)	50*	-26	0	7	3	x	29*	31*
CN(Cc1c(F)cccc1Cl)c1ccc(S(=O)(=O)N2CCOCC2)cn1	6	-17	-1	-9	-1	3	x	x
COc1ccc(CCN(C)C(=O)N2CCOCC2)cc1OC	-2	-5	0	-1	-22	9	x	x
CCCC(OC(=O)CN1C(=O)COc2ccccc21)C(=O)NC1CCCC1 (configuration not stated)	24*	2	0	-20	-26	11	1	4
CCNc1nc(NCC)nc(SCCOC(=O)Nc2ccc(Cl)cc2Cl)n1	24*	-40	-1	-21	11	13	10	12
Nc1ccccc1C(=O)NNc1ncc(C(F)(F)F)cc1Cl	21*	-80	0	-28	-6	5	5	8
CCOC(=O)C1(Cc2ccccc2)CCN(Cc2cc(OC)c3c(c2)OCO3)CC1	25*	-1	1	-8	-4	x	7	10
Cc1ccccc1Oc1nc2ccccn2c(=O)c1/C=C(\C#N)C(=O)Nc1c(C)n(C)n(-c2ccccc2)c1=O	-6	-7	3	-2	-18	0	x	x
CCC(=O)N(CCc1ccccc1)Cc1cc2cc3c(cc2[nH]c1=O)OCO3	0	22	-1	4	-17	2	x	x
CC(C)c1ccc(SCc2noc(C(=O)NCC3CCCO3)c2C(=O)O)cc1 (configuration not stated)	24*	-14	-1	-38	-7	9	10	10
COc1cc(OC)cc(C(=O)N/N=C/c2ccc(OC)c(COc3ccc(F)cc3)c2)c1	61*	-53	0	-80	-9	12	16	31*
O=C(/C=C/c1cccc([N+](=O)[O-])c1)NCCSCc1ccc(Cl)cc1	4	-28	-1	-2	-2	6	x	x
Fc1ccc2nc(C3CCCCN3Cc3nc(CC4CC4)no3)[nH]c2c1 (configuration not stated)	39*	-15	0	-6	9	x	9	11
CCOc1ccc(NS(=O)(=O)c2ccc3c(c2)CCN3C(=O)C2CCC2)cc1	9	-28	1	-9	6	7	x	x

Screening data (PubChem)
